A selection: hits, their analogues and other compounds. The true share with any hit is near 1.2%.
HKDC1 inhibitor: inhibitors of human hexokinase HKDC1; Q2TB90; recombinant HKDC1, G6PDH/diaphorase resazurin coupled fluorescence; inhibition, % at 20 µM; 340,000 tested, 0.16% active;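 active = inhibition above about 35% when tested at 20 µM, limit read from the data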;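 note: plate controls were DMSO wells with enzyme for no effect and DMSO wells lacking enzyme for full effect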
Target sequence (Q2TB90 whole entry, looked up): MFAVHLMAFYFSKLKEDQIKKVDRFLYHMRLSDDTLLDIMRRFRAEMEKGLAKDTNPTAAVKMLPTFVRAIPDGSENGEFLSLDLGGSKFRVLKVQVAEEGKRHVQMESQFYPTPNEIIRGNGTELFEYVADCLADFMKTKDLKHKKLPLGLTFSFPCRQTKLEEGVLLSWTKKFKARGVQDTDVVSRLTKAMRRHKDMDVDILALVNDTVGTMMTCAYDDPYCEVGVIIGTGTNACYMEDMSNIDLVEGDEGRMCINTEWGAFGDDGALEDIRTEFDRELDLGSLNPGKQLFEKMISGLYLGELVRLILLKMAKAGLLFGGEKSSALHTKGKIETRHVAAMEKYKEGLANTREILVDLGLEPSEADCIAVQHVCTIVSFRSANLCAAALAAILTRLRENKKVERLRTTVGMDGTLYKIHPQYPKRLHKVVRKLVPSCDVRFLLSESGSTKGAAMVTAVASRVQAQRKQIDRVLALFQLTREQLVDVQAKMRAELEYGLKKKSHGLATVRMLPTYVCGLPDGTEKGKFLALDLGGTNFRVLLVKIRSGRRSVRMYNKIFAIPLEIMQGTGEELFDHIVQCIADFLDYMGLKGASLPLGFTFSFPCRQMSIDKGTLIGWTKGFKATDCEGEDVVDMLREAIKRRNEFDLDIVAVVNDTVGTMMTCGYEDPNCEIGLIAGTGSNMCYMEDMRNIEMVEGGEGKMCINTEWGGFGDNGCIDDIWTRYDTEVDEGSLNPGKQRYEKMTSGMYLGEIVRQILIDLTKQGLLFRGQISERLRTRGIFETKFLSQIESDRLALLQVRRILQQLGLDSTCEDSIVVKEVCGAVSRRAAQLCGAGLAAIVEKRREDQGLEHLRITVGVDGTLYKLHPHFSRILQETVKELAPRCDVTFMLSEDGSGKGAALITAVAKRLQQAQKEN
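Test system: HK5 enzyme. Quantity: 5 µg/mL HK5 final. Reagent: glucose and ATP substrates. Schedule: 90 min reaction incubation at room temperature, dark. Technique: resazurin-to-resorufin fluorescence via G6PDH and diaphorase coupling, 525/613 nm. Control set: DMSO wells with and without enzyme mix.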
PfGluPho inh: PfG6PD (Plasmodium falciparum) enzyme inhibition; 350,000 tested, 0.78% active; PfGluPho enzyme, NADPH resazurin-diaphorase fluorescence; inhibition, % at 20 µM;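 active = inhibition reaching at least a set limit at 20 µM in the primary screen, cut at about 59% in these data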;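 note: 0% = DMSO wells with substrate and 100% = DMSO wells lacking glucose-6-phosphate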
Diaph act CS: diaphorase activation or chemical reduction counter-screen. Diaphorase/resazurin coupled assay, resorufin fluorescence, 16 min; hits give high values; 1 = vehicle wells, 0 = NADH-free wells. activation factor at 20 µM. 190,000 tested, 0.005% active. AID 1229;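 active = diaphorase activity raised at least twofold by the compound at 20 µM; inactive = activation factor below 2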
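Material: bacterial diaphorase enzyme (C. kluyveri); amount: enzyme 0.07 U/mL final; reagent: NADH substrate 0.114 mM plus resazurin dye 0.1 mM, final; doses: single compound dose of 20 µM, 1% DMSO final; timing: 16 min enzyme reaction, ambient temperature; measured by: fluorescence of resorufin, 544 nm excitation, 590 nm emission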
G6PDH counter: L. mesenteroides G6PDH inhibition counter-screen; 200,000 tested, 0.12% active; inhibition, % at 5 µM; Purified L. mesenteroides G6PDH, diaphorase/resazurin coupled fluorescence, 45 min; AID 1020; in the data active = inhibition above about 50%
Diaphorase inh: diaphorase inhibition or chemical oxidation counter-screen. diaphorase resazurin-to-resorufin fluorescence, NADH, 16 min; bacterial (C. kluyveri) enzyme, not human. inhibition, % at 20 µM. 190,000 tested, 0.69% active;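 active = primary screen inhibition at 20 µM above a set limit, cut at about 50% in these data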;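 note: plate controls were DMSO with full reaction for no effect and wells lacking NADH for full effect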
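Test system: Clostridium kluyveri diaphorase enzyme / Quantity: diaphorase at 0.14 U/mL in enzyme working solution / Incubation: 16-min room-temperature incubation before reading / Benchmarks: NADH-free wells as positive control, DMSO-only neutral wells / Signal: resorufin fluorescence 544/590 nm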
PfGluPho conf: PfG6PD inhibition, single-dose confirmed | shares compounds with PfGluPho inh | recombinant PfGluPho, NADPH-diaphorase-resazurin fluorescence | 2,400 tested, 34% active | inhibition, % at 20 µM;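 active = inhibition of at least 50% at 20 µM in any single replicate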;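 note: 0% = DMSO with substrate and 100% = DMSO lacking glucose-6-phosphate substrate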
Diaph ctr 10uM: inhibits diaphorase or oxidizes, flagging false PfG6PD hits | shares compounds with PfGluPho inh | diaphorase-coupled resazurin reduction, fluorescence, NADPH 10 uM | inhibition, % at 20 µM | 820 tested, 39% active | AID 504862;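 active = average inhibition reaching 50% or more with the compound at 20 µM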;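 note: resorufin red fluorescence formed as diaphorase reduces resazurin using NADPH; 0% = DMSO with enzyme and 100% = DMSO without enzyme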
Diaphorase 30uM: diaphorase inhibition or oxidation at 30 uM NADPH; 820 tested, 29% active; inhibition, % at 20 µM; shares compounds with PfGluPho inh; Diaphorase/resazurin coupled assay, resorufin fluorescence;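 active = inhibition averaging 50% or more, tested at 20 µM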;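 note: 0% = DMSO with enzyme and 100% = DMSO wells lacking diaphorase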
Active calls of the source: *; x = no result given.

SMILES	HKDC1 inhibitor	PfGluPho inh	Diaph act CS	G6PDH counter	Diaphorase inh	PfGluPho conf	others
CCc1c(C)sc(NC(=O)OC)c1C(N)=O	1	0	0.8	6	16	x
CCOc1ccccc1OCCCC(=O)Nc1cc(S(=O)(=O)N2CCCCC2)ccc1C	x	11	x	x	x	x
CCC/C=C/c1ccc(CN2C(CC(C)C)C(=O)N(Cc3cn(CCOCOC)nn3)CCS2(=O)=O)cc1 (configuration not stated)	x	-2	x	x	x	x
CCc1nn2c(=O)cc(COc3ccc(/C=C4\C(=N)N5N=C(CC(C)C)SC5=NC4=O)cc3)nc2s1	22	-23	x	x	x	x
COC(=O)CCC(=O)OC1(C)C(=O)C=C2C=C(C3CC3)N(CCc3ccccn3)C=C2C1=O (configuration not stated)	19	63*	x	x	x	26
ClCCn1c(CCl)nc2ccc(Cl)cc21	x	-3	x	x	x	x
CNc1nc(-c2ccccc2)[n+](-c2ccc(C)cc2)s1	19	108*	0.7	21	26	107*	Diaph ctr 10uM=-25;Diaphorase 30uM=-13
CN1CCn2cnc(C(=O)NCCCCCNC(=O)OC(C)(C)C)c2C1=O	x	-2	x	x	x	x
Cc1cccn2c(=O)c3cc(C(=O)NC(C)C)c(=N)n(Cc4ccncc4)c3nc12	0	73*	1.1	-31	-6	21
CC1(C)CC(N=C2C([N+](=O)[O-])=CC=C3C2=NC2(CCCCC2)N3O)CC(C)(C)N1	11	16	x	x	x	x
Cc1ccc([C@H]2C[C@H](n3cc(C4CC4)nn3)[C@@H](O)CN2CC2CCCCC2)cc1	x	11	x	x	x	x
COc1ccccc1Nc1nnc(SCc2cc(=O)n3ccsc3n2)s1	10	67*	0.8	-9	16	40
Nc1nc2ccc(S(=O)(=O)N3CCCCC3)cc2s1	-3	65*	1	-2	-4	40
CC(=O)N(C)C[C@H]1Oc2ncc(Br)cc2C(=O)N([C@H](C)CO)C[C@@H]1C	x	-8	x	x	x	x
C/C(Cn1nnc([N+](=O)[O-])n1)=N\NC(=O)c1ccccc1O	11	67*	x	x	x	75*	Diaph ctr 10uM=31;Diaphorase 30uM=34
Cc1cc(C)c(C)c(Cn2c(CO)nc3ccccc32)c1C	-1	69*	0.8	5	22	36
Cn1c(CS/C(N)=N/N=C/c2ccccc2)c(Br)c(=O)n1-c1ccccc1	-17	64*	0.9	-5	12	16
CN(CCCn1cnc2c(OCc3ccccc3)ncnc21)Cc1ccco1	x	2	x	x	x	x
COc1ccccc1-n1c(SCC(=O)O)nc2c(sc(=S)n2-c2ccc(C)c(C)c2)c1=O	0	30	x	x	x	x
O=C(CNc1ccccc1)c1ccc([N+](=O)[O-])cc1	-13	64*	0.9	5	10	2
CN(C)S(=O)(=O)c1ccc(Cl)c(NC(=O)C2CCN(S(=O)(=O)c3cccs3)CC2)c1	2	60*	x	x	x	31
Cc1nnc(Cc2ccccc2)c2n[nH]c(C)c12	x	7	x	x	x	x
C/C(Cn1nnc([N+](=O)[O-])n1)=N\NC(=O)c1ccc(O)cc1	6	71*	x	x	x	53*	Diaph ctr 10uM=27;Diaphorase 30uM=27
N=C1CCCC1C(=S)SCCC(N)=O (configuration not stated)	x	24	x	x	x	x
CC(C)NCC(O)c1ccc(O)c(O)c1 (configuration not stated)	-1	19	x	x	x	x
SMILES	HKDC1 inhibitor	PfGluPho inh	Diaph act CS	G6PDH counter	Diaphorase inh	PfGluPho conf	others
O=C(COC(=O)c1ccccn1)c1ccc([N+](=O)[O-])cc1	5	63*	x	x	x	41
O=C(CN1CCN(c2ccc(O)cc2)CC1)Nc1ccc2c(c1)OCCO2	3	71*	0.6	2	38	21
COC(=O)c1cc(OC)nc(OC)c1	-5	0	x	x	x	x
CCOC(=O)CSc1nnc(NC(=O)c2cccc([N+](=O)[O-])c2)s1	12	80*	0.9	10	15	58*	Diaph ctr 10uM=51*;Diaphorase 30uM=39
CCc1ccc(Nc2nnc(SCC(=O)Nc3sccc3C(N)=O)s2)cc1	6	67*	0.8	3	25	7
COCc1cc(=O)[nH]c(=S)[nH]1	-4	-5	0.8	0	23	x
O=C(Nc1nc(=S)ss1)c1c(F)cccc1F	-10	62*	1	5	2	11
O=C1Nc2ccccc2C12Nc1ccccc1-c1nc3ccccc3n12 (configuration not stated)	3	29	0.6	0	39	x
C[C@H]1CN([C@@H](C)CO)C(=O)c2cc(Br)cnc2O[C@@H]1CN(C)C(=O)Nc1ccc(C(F)(F)F)cc1	x	-3	x	x	x	x
Cc1ccc2c(c1)[C@@H]1[C@H](CO2)[C@H](c2ccccc2)[C@@]2(C)C(=O)N[C@H](C)C(=O)N12	-7	7	x	x	x	x
COc1cc2c(cc1OC)C(Cc1ccccc1[N+](=O)[O-])=NCC2	14	45	x	x	x	-25
O=C(CSc1ccc(Cl)cc1)N/N=C/c1ccc([N+](=O)[O-])o1	10	110*	x	x	x	82*	Diaph ctr 10uM=81*;Diaphorase 30uM=66*
O=[N+]([O-])c1cccc(SSc2cccc([N+](=O)[O-])c2)c1	1	115*	x	x	x	52*	Diaph ctr 10uM=-8;Diaphorase 30uM=-6
COc1cccc2sc3ccc(C#CC4(O)CCCCC4)cc3c(=O)c12	7	68*	x	x	x	30
COc1ccc2[nH]cc(CCNC(=O)c3ccc4ccccc4n3)c2c1	4	62*	x	x	x	40
Cc1ccc2nc(SCc3nnc(-c4cccs4)o3)[nH]c2c1	0	84*	0.8	4	21	41
CCCN(CC(=O)Nc1ccccc1C)C(=O)c1cc2ccccc2oc1=O	x	2	x	x	x	x
C(=N\NC1=Nc2cccc3cccc1c23)/c1cccnc1	7	82*	0.9	2	10	36
O=[N+]([O-])c1ccc(S(=O)(=O)N2CCN=C2SCc2cccnc2)cc1	3	-18	0.9	4	9	x
CCOC(=O)c1c2c(n(-c3ccc(OC)cc3)c1C)C(=O)C(=O)c1ccccc1-2	28	72*	x	x	x	36
O=C(Oc1ccc(C(=S)N2CCOCC2)cc1)c1ccc([N+](=O)[O-])cc1[N+](=O)[O-]	-2	21	x	x	x	x
O=C(Nc1cc(S(=O)(=O)N2CCOCC2)ccc1N1CCCCC1)c1cc(-c2ccccn2)nc2ccccc12	-12	71*	1	0	-2	45
COc1ccc(Nc2cc(C)c3c(O)cccc3n2)cc1	8	120*	x	x	x	56*	Diaph ctr 10uM=19;Diaphorase 30uM=43
